Reference: PubChem BioAssay AID720717 (ICCB-Longwood Screening Facility, Harvard Medical School, 2013)
Values joined by “and” are separate entries in the source; they are usually repeats but may differ in a detail not shown here. Identical values can stand only once. In all, about 51,000 compounds went through this assay and about 150 (0.29%) were called active. This is one part of a sample in which actives are shown more often than they occur.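 The calls were made as follows: active = both repeat wells score below -2 in polarization z-score versus plate sample wells, excluding overly bright wells; inactive = the rest.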

system: LANA (ORF73) N-terminal peptide binding to nucleosomes, Human herpesvirus 8; assay: LANA N-terminal peptide–nucleosome interaction blockers – biochemical, fluorescence polarization, FITC-LANA1-23, chicken nucleosomes, primary screen (AID 720717); conditions: FITC-LANA1-23 / chicken nucleosome fluorescence polarization; hits give low values
Procedure, shortened: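 Assay system: purified chicken nucleosomes with FITC-labelled LANA N-terminal peptide (1-23) / Probe or stimulus: 50 nM FITC-LANA1-23 probe / Compound dosing: pin-transferred compound, 100 nL / Times: compound with peptide–nucleosome mix 10–45 min at room temperature / Technique: fluorescence polarization, 480 nm excitation, 535 nm parallel and perpendicular emission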

z-score, inactive:
COc1cccc(NC(=O)c2nn(C)c3c2COc2ccccc2-3)c1 -1.79
O=C(CC1OCCN(Cc2ccccc2)C1=O)Nc1ccc(F)cc1 (centres undefined) 0.194
COc1ccc(NC(=O)c2cn(-c3ccccc3)nc2SC)cc1 -0.623
Cc1ccc(C2=Nc3ccccc3N(CC(=O)Nc3ccc4c(c3)OCO4)C(=O)C2)cc1 -1.02
COc1ccc(C(=O)Nc2ccccc2C(=O)NCc2ccco2)cc1 0.333
CCOc1ccc(/C=N/NC(=O)Cc2cc(=O)[nH][nH]2)cc1 -1.01
CCc1ccc(NS(=O)(=O)c2cnn(CC)c2)cc1 -1.21
COc1cccc(/C=C2/Sc3ccc(C(=O)NCc4ccco4)cc3NC2=O)c1 -0.179
O=C1NN=C(Cc2ccccc2)C1CCO (centres undefined) -1.42
CCn1c(N2CCN(C(=O)Nc3ccc(Cl)c(C(F)(F)F)c3)CC2)nc2ccccc21 -1.36
CCN(CC)S(=O)(=O)c1c(C)nn(S(=O)(=O)c2ccccc2)c1C 1.21
COc1ccc(C2=NS(=O)(=O)N(C)C(C(=O)NCC(C)C)=C2)cc1OC -0.724
CCOC(=O)c1c(NC(=S)N2CCN(C(=O)c3ccco3)CC2)sc2c1CCCCCC2 0.494
CN1C(C)(C)CC(NC(=O)Nc2ccc(F)cc2)CC1(C)C 0.033
Cc1ccc2cc(CN(CCN3CCCC3)C(=O)NC3CCCCC3)c(=O)[nH]c2c1C 0.448
O=C(O)c1ccc(Sc2ccccc2C(=O)O)c(C(=O)O)c1 0.129
S=c1[nH]nc(NCCc2ccccc2)s1 0.44
O=C(NC1CCCC1)c1[nH]nc2c1CCc1ccccc1-2 0.227
CN(C)C(=O)CN1CCC(N2CCCCC2)CC1 -0.624
O=C1NN=C(c2ccccc2)C1CCO (centres undefined) -0.74
COc1ccc(CNC(=O)C(NS(=O)(=O)c2cccc3nsnc23)C(C)C)cc1 (centres undefined) -1.48
CCCCCn1c(=O)[nH]c2cc(C(=O)Nc3cc(OC)c(OC)c(OC)c3)ccc2c1=O -0.668
C=C(C)Cn1nc(C)c(-c2cc(C(=O)O)[nH]n2)c1C -0.083
O=C1CCC(=O)N1C(c1ccccc1)c1ccccc1 -0.605
CN(Cc1ccccc1)C1(O)C(=O)Nc2c(C(F)(F)F)cccc21 (centres undefined) 0.254
CCc1cccc2c(C=C(C#N)C#N)cn(CC(=O)NC3CCCC3)c12 0.0985
NNC(=O)Cc1csc(CC(N)=O)n1 -1.71
Cc1ccc(C(=O)NC(C(=O)O)c2ccccc2)cc1 (centres undefined) 0.558
CN(C)CCNC(=O)c1ccc(/C=C2\SC(=S)N(C)C2=O)cc1 1.24
COCCNC(=O)c1cccc(OC(C)C)c1 0.494
Nc1nc(SC23CC4CC(CC(C4)C2)C3)ns1 -1.08
COc1ccc(CNC(=O)NC2CCN(S(=O)(=O)c3ccc(OC)cc3)CC2)cc1 0.0685
O=C(Cn1c(=O)oc2ccccc21)NC1CCN(Cc2ccccc2)CC1 -0.221
COCCNC(=O)N1c2ccccc2Sc2ccccc21 0.827
CC1=CCCC(C)(C)C1/C=C/C(C)=N/O (centres undefined) -1.1
C[C@]12CCC(=O)C=C1C=CC1C2CC[C@@]2(C)C1CC[C@@]21CCC(=O)O1 (some centres undefined) 0.0125 and 0.276
O=C(O)COc1ccc(CN2CCCC2)cc1 0.199
C/C(=N/NC(=O)Cc1cc(=O)[nH][nH]1)c1ccc(Cl)cc1 -0.559
N/C(=N\OC(=O)CC1CCCCC1)c1ccccc1 -0.568
CS(=O)(=O)C1=NSC2=NC(=O)/C(=C\c3ccco3)C(=N)N21 -0.748
Nc1c2c3c(sc2nc(=O)n1Cc1ccco1)CCC3 0.229
COc1cc(-c2nc3ccccn3c2NC2CCCC2)ccc1O -0.532
CC1=CC(C)C2(COC(CN3CCCCC3)OC2)C(C)C1 (centres undefined) -0.0595
O=C(CSc1nnc(Cc2cc(=O)[nH]c(=O)[nH]2)n1-c1ccccc1)NCc1ccco1 0.726
COc1ccc(C(c2nnnn2C(C)(C)C)N2CCN(c3ccccc3)CC2)cc1 (centres undefined) -0.537
CCS(=O)(=O)N1CCCC(c2nc3c(nnn3Cc3ccc(C)cc3)c(=O)[nH]2)C1 (centres undefined) -1.1
Cc1ccc2c(c1)cc(CN(Cc1ccco1)C(=O)c1ccccc1)c1nnnn12 0.235
Cc1ccc(C(=O)N2CCCN(C)CC2)o1 -1.2
S=C(NCc1ccco1)Nc1nn(Cc2ccc(Cl)cc2Cl)cc1Cl 1.51
O=C1CC(NC2CCN(S(=O)(=O)c3ccc(Cl)cc3)CC2)C(=O)N1 (centres undefined) 2.47
N#CC1=C(SCC(N)=O)NC2=C(C(=O)CCC2)C1c1ccco1 (centres undefined) 0.283
N/C(=N\O)c1cnn2c(C(F)(F)F)cc(C(F)(F)F)nc12 -0.264
N/C(=N\OC(=O)Nc1ccccc1)c1ccno1 -0.0325
Cc1ccc(C(=O)CSc2nnc3[nH]c(=O)c(C)nn23)cc1 -1.31
COC(=O)c1ccc(NS(=O)(=O)c2cc(C(=O)OC)n(C)c2)cc1 -0.537
CCc1c(C)nc2c(OC)cccc2c1Cl -0.847
O=c1[nH]ncc2c1[nH]c1ccccc12 0.221
Cc1ccc(C(C(=O)NCc2ccccc2)N(C(=O)C2COc3ccccc3O2)c2cccc(O)c2)o1 (centres undefined) -0.115
Cc1ccc(-c2nc3scc(CCNC(=O)Cc4ccccc4)n3n2)cc1 -0.82
O=C1CCCc2nc3nc(-c4ccncc4)nn3cc21 -0.949
CCCCn1cc(/C=N/NC(=O)c2cc3cc(OC)ccc3n2C)c2ccccc21 -0.47
Cc1sc2nc(C)n(NC(N)=O)c(=O)c2c1C 0.328
O=C(c1cnc2sc(N3CCCCC3)nn2c1=O)N1CCCC1 -0.108
O=C(CSc1ncccn1)N1CCCC1 -0.327
